# This is a sample that favours compounds with a hit; in the whole collection about 5.1% have one here.
# NF-kB expr up = activators of NF-kB expression in neurons, primary screen, cell-based, HTS; human neuronal cells, NF-kB reporter expression; stronger effect = higher value; fold change at 12.5 µM; 1.6% of 190,000 active; in the data active = fold change above about 3.3
# STAT1 activator = STAT1 signaling activators, primary screen, cell-based, HTS, luciferase reporter | NIH 3T3 STAT1-luciferase reporter, IFN-gamma, luminescence; 100% = IFN-gamma alone, no compound | activation (% of control), % at 5.5 µM | 2.6% of 200,000 active;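 active = activation above the screen-wide mean activation plus 3 SD, cut at about 130% in these data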
# STAT1 blocker = STAT1 signaling inhibitors, primary screen, cell-based, HTS, luciferase reporter | NIH 3T3 STAT1-luciferase reporter, IFN-gamma, luminescence | AID 920, 2007 | inhibition, % at 5.5 µM | 0.35% of 200,000 active;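 active = inhibition above a set limit, the mean inhibition across all tested compounds plus 3 SD, cut at about 34% in these data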
# APP 5'UTR act = activators of APP 5'UTR luciferase reporter, primary screen, SH-SY5Y cells. SH-SY5Y APP 5'UTR luciferase reporter, luminescence; zero percent = DMSO vehicle wells. activation, % at 2 µM. 1% of 190,000 active. AID 1276, 2008;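 active = activation above a set limit, based on mean plus 3 SD of controls, cut at about 140% in these data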
# STAT3 blocker = IL-6 driven STAT3 reporter inhibitors, primary screen, U3A cells, luciferase, luminescence, MLSCN library; IL-6 STAT3-luciferase reporter; host cell line lacks STAT1; AID 862, 2007; inhibition, % at 5.5 µM; 0.89% of 190,000 active;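 active = inhibition above the mean inhibition across all screened compounds plus 3 SD, cut at about 44% in these data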
# STAT3 activator = IL-6 driven STAT3 reporter potentiators, primary screen, U3A cells, luciferase, luminescence, MLSCN library | activation (% of control), % at 5.6 µM | 0.91% of 190,000 active | AID 871, 2007 | IL-6 STAT3-luciferase reporter; 100% = signal with IL-6 EC80 alone;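 active = activation above the screen-wide mean of compound activation plus 3 SD, cut at about 130% in these data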
#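 Test system: human U3A cells carrying STAT3-luciferase construct; control set: IL-6-only wells as 100% reference; timing: compound pre-incubation 1 h before IL-6, then 6 h stimulation at 37 °C; also added: IL-6 stimulus at 33 ng/mL final; evaluation: % activation versus median of IL-6-stimulated wells; detection: reporter luminescence signal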
# Numbers stand for hits; 0 = inactive; - = no result given.
SMILES,NF-kB expr up,STAT1 activator,STAT1 blocker,APP 5'UTR act,STAT3 blocker,STAT3 activator
O=c1cc(-c2ccc(F)cc2)oc2ccccc12,-,133,0,0,0,0
CCOC(=O)C1(Cc2ccc(OC)cc2)CCN(C(=O)CCc2cccnc2)CC1,0,0,0,0,0,0
Cc1ccc2oc(-c3cccc(NC(=S)NC(=O)c4cccs4)c3)nc2c1,0,0,0,0,0,0
COc1ccc(-c2nc3nc(C)cc(C)n3n2)cc1,0,129,0,-,0,0
COCCNc1ccc(S(=O)(=O)N2CCCC2)cn1,0,0,0,0,0,0
CCOC(=O)/C(C#N)=C/c1cc(C)n(-c2ccc(C)cc2)c1C,0,148,0,0,0,0
CCN(CC)Cc1c(NC(=O)c2ccccc2)sc(C)c1C,0,134,0,0,0,0
Cn1cccc1-c1cc(C(=O)N2CCc3c([nH]c4ccccc34)C2c2ccccn2)[nH]n1 (stereo not given),0,0,0,0,0,0
O=c1[nH]c(N/N=C/c2ccc(O)cc2)nc2ccccc12,0,144,0,0,0,0
CN(C)C(=O)c1ccc(COc2ccccc2Br)o1,0,132.3,0,0,0,0
COc1ccc(NC(=O)c2cc([N+](=O)[O-])ccc2O)cc1,-,0,94,0,105,0
CCOC(=O)CSc1nc(C(C)(C)C)nc2ccccc12,0,0,0,0,0,0
CC(=O)c1cc(-c2ccc(F)cc2)n(CCC(=O)Nc2cccnc2)c1C,0,0,0,0,0,0
CC(C)c1ccc(Nc2nc(CC(=O)O)cs2)cc1,7.2,0,0,242,0,0
COc1cccc(/C=N\NC(=O)Cn2nnc3ccccc32)c1O,3.3,0,0,0,0,0
COc1cc(/C=N/Nc2nnc3c(n2)[nH]c2ccccc23)ccc1O,0,132.9,0,0,0,0
Cc1ccc(OCc2ccc(C(=O)Nc3ccc(S(N)(=O)=O)cc3)o2)cc1,0,0,0,0,0,0
Cc1csc2ncc(C(=O)Nc3ccon3)c(=O)n12,0,0,0,0,0,0
Cc1cccc(-c2cc3c(nn2)-c2ccccc2C3=O)c1,6.9,0,0,-,0,0
Cc1ccc2nc(-c3ccc(NC(=O)C(C)N4C(=O)c5ccccc5C4=O)cc3)sc2c1 (stereo not given),0,141.2,0,0,0,0
CC(/C=C/c1ccccc1F)=N\NC(=O)c1ccccc1,0,133.2,0,0,0,0
CCOC(=O)c1sc(NC(=O)c2ccc3ncsc3c2)nc1C,0,148,0,0,0,0
O=C(CNC(=O)c1cccs1)c1ccc(F)cc1,4,0,0,158,0,0
CCCCOc1ccc(-c2[nH]ncc2C=O)cc1,0,135,0,0,0,0
S=C1NC(c2cccs2)=CC(c2ccc(Br)cc2)N1 (stereo not given),3.99,0,0,0,0,0
SMILES,NF-kB expr up,STAT1 activator,STAT1 blocker,APP 5'UTR act,STAT3 blocker,STAT3 activator
Cc1ccc(Nc2nc(-c3ccc(O)c(O)c3)cs2)nc1,9.4,136,0,0,0,0
Nc1ccc(-c2nc3ccc(-c4nc5ccccc5o4)cc3[nH]2)cc1,0,0,0,0,0,0
COc1ccc(-c2cc(-c3ccc(OC)cc3)nc(-c3ccc4c(c3)NC(=O)CO4)c2)cc1,0,0,0,0,0,0
CC(Cc1ccccc1)NC(=O)c1ccc([N+](=O)[O-])cc1 (stereo not given),0,143,0,0,0,0
Cc1ccc(C(=O)Nc2ccon2)cc1S(=O)(=O)N1CCOCC1,0,0,0,0,0,0
O=C(Nc1sc2c(c1C(=O)O)CCCCC2)c1ccccc1,0,0,0,0,0,0
O=C1NC(=O)C2(COC(c3ccccc3Cl)OC2)S1 (stereo not given),0,0,0,0,0,0
COc1ccc(C(=O)Nc2nc3ccccc3c(=O)[nH]2)cc1,4.01,0,0,177.2,0,0
COC(=O)c1ccccc1S(=O)c1snnc1C (stereo not given),0,0,0,0,0,0
O=C(OCC1CC(c2ccccc2)=NO1)c1ccc(Cl)cc1 (stereo not given),0,0,0,0,0,0
Cc1ccc(C(=O)/C=C/Nc2ccccc2C(N)=O)o1,0,0,0,0,0,0
CCNC(=O)COC(=O)/C=C/c1ccccc1[N+](=O)[O-],0,0,0,0,0,0
CCn1c(CN2CCN(c3cccc(C)c3C)CC2)n[nH]c1=S,0,0,0,0,0,0
CN(C)c1ccc(/C=N/N=C2/NC(=O)/C(=C/c3ccc([N+](=O)[O-])cc3)S2)cc1,0,0,34.6,0,0,0
C=CCN=C1NN=C(c2ccc3c(c2)OCCO3)CS1,0,0,64,0,89,0
C=CC[n+]1ccc(/C=C2\C=Cc3cc(C)ccc3N2CC)c2ccccc21,0,0,36.0,0,86.3,0
COC(=O)c1ccc(NC(=O)C2CCCO2)cc1 (stereo not given),0,0,0,0,0,0
O=C(Nc1cccc(S(=O)(=O)Nc2ccc(Cl)cc2)c1)c1cc2c(s1)CCCC2,0,0,0,0,0,0
O=C(CCCc1cccs1)Nc1ccc2c(c1)OCO2,4.2,134,0,162,0,0
Cc1ccc2nc(-c3ccc(NC(=S)NC(=O)C(C)C)cc3)sc2c1,0,0,0,0,0,0
COc1ccc2cc(CN(CC3CCCO3)C(=S)NCc3ccco3)c(=O)[nH]c2c1 (stereo not given),0,0,0,0,0,0
Cc1ccc(C(=O)Nc2cccnc2)cc1S(=O)(=O)N1CCOCC1,0,0,0,0,0,0
Cc1oncc1-c1csc(-c2ccccc2)n1,0,137,0,0,0,0
Cc1ccc(C(=O)Nc2ccc3nc(C)sc3c2)s1,6.58,140.6,0,166.7,0,0
N/C(=N\N=C\c1ccc(O)cc1)c1nonc1N,5.13,0,0,0,0,0
SMILES,NF-kB expr up,STAT1 activator,STAT1 blocker,APP 5'UTR act,STAT3 blocker,STAT3 activator
Clc1ccccc1Cn1nnc(-c2cccs2)n1,0,143,0,0,0,0
Cc1ccc(CN=c2c([N+](=O)[O-])nn(-c3ccc4c(c3)OCCO4)n2O)cc1,0,135,0,0,0,0
CN(C)/C=N/NC(=O)c1ccc(Cl)cc1,0,0,0,0,0,0
O=[N+]([O-])c1nn(-c2ccc3c(c2)OCCO3)n(O)c1=NCCCO,0,0,0,0,0,0
Cc1ccc(C(=O)Nc2nc3ccc(S(C)(=O)=O)cc3s2)s1,0,146,0,0,0,0
CC(=O)Nc1cc(-c2ccc(Cl)cc2)[nH]n1,0,144.3,0,0,0,0
CN(c1ccc(C(=O)NCCc2ccccc2)cc1)S(C)(=O)=O,0,141,0,0,0,0
COc1ccc2c(c1OC)C(=O)N1c3ccccc3SC21 (stereo not given),0,148.9,0,0,0,0
COc1cc(CN2CCNC(=O)C2CC(=O)O)cc(OC)c1 (stereo not given),0,0,0,0,0,0

# Screening results (PubChem BioAssay)
